EBI2 block: blocks human EBI2 receptor beta-arrestin signaling; P32249; inhibition, % at 5 µM; EBI2 beta-arrestin recruitment, luminescence, 7a,25-OHC stimulated; hit rate 0.81% among 360,000; in the data active = inhibition above about 38%;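 note: enzyme fragment complementation signal reports receptor beta-arrestin coupling in cells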
APJ agonist: agonists of human APJ apelin receptor; P35414; CHO-K1 APJ PathHunter beta-arrestin, luminescence; 0% DMSO wells, 100% apelin; activation, % at 20 µM; hit rate 0.11% among 330,000;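 active = activation more than six SD over the plate average, tested at 20 µM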
Target sequence (P35414 whole entry, looked up): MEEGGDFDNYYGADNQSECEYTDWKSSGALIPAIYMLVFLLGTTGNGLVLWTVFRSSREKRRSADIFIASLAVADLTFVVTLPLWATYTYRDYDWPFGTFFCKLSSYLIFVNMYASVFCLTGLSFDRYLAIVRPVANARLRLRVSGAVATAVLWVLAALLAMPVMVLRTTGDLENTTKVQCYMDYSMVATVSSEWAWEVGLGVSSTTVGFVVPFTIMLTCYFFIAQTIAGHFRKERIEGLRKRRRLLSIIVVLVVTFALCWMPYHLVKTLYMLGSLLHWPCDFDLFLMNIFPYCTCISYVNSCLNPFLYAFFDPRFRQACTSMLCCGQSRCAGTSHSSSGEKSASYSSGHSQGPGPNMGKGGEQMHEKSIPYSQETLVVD
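Assay system: CHO-K1 cells stably expressing ProLink-tagged human APJ and arrestin–beta-gal acceptor. Compound dosing: 20 µM single point, 1% DMSO. Times: 16-18 h seeding, 90 min dark compound exposure, 60 min detection. Detection: beta-gal luminescence. Evaluation: APJ–arrestin association signal. Controls: negative DMSO alone, positive Apelin-13 at 10 nM.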
CCR6 antag: CCR6 (human) receptor antagonism. P51684. CHO-K1 CCR6 PathHunter beta-arrestin, luminescence, CCL20-stimulated. inhibition, % at 20 µM. hit rate 0.49% among 340,000. AID 493098;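 active = compounds whose inhibition of the agonist-driven luminescence signal at 20 µM reaches about 50%, limit read from the data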;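 note: cells stimulated with CCL20 at 14 nM final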
APJ antag: APJ receptor antagonism; CHO-K1 APJ beta-arrestin complementation, luminescence; AID 2521; inhibition, % at 20 µM; hit rate 0.32% among 330,000; P35414;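 active = inhibition above about 40% at 20 µM, limit read from the data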;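 note: cells challenged with 10 nM apelin-13 agonist together with compound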
CXCR6 inh: CXCR6 (human) receptor inhibition; O00574; CHO-K1 PathHunter CXCR6 beta-arrestin, luminescence; inhibition, % at 20 µM; AID 602244; hit rate 0.36% among 360,000; in the data active = inhibition above about 34%, passing the limit was not always enough;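 note: antagonist mode with CXCL16 agonist at 10 nM final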
CXCR6 confirm: CXCR6 antagonism confirmation, single concentration. hit rate 65% among 700. CHO-K1 CXCR6 PathHunter beta-arrestin, luminescence. shares compounds with CXCR6 inh. AID 602409. inhibition, % at 20 µM;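 active = mean inhibition over four retests above 40%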;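 note: receptor stimulated with 10 nM CXCL16 agonist; beta-galactosidase fragment complementation upon beta-arrestin recruitment to receptor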
Large screens that a line does not name were inactive (follow-up assays come after a bar, where shown). In the library only some 1.5% were active in any assay of this set; here they are far more common.

CN1CCc2c(sc(/N=C/c3c[nH]c4ccccc34)c2C(N)=O)C1	none
COc1cc(Br)cc(/C=C/c2ccc3cccc(O)c3n2)c1O	none
CCOC(=O)c1c(C)oc2c1c(C=NCc1ccccn1)c(O)c1ccccc12	CCR6 antag 77, CXCR6 inh 98 (no result: APJ agonist, APJ antag) | CXCR6 confirm 64
COc1cc(/C=C/C(=O)c2ccc(C)c([N+](=O)[O-])c2)cc(OC)c1O	CCR6 antag 68, CXCR6 inh 43 | CXCR6 confirm 55
N#Cc1ncc(C(F)(F)F)cc1Sc1ccc(N)cc1	none
FC(F)Sc1ccc(NC(=S)NC2CCCCC2)cc1	CXCR6 inh 57 | CXCR6 confirm inactive
O=C(COc1ccc2ccccc2c1Br)N1CCCC1	none
O=C(COC(=O)c1ccco1)NCCNC(=O)COC(=O)c1ccco1	CXCR6 inh 36 | CXCR6 confirm inactive
CCOC(=O)N1CCN(C(=O)COc2ccccc2Cl)CC1	none
CO[C@@H]1CN(C)C(=O)c2cc(NC(=O)NC3CCCCC3)ccc2OC[C@@H](C)N(CC2CCOCC2)C[C@@H]1C	none (no result: APJ agonist, CCR6 antag, APJ antag, CXCR6 inh)
CCOC(=O)Cn1c(Br)nc2c1c(=O)[nH]c(=O)n2C	none
O=C(CCNC(=O)c1ccco1)NCCc1ccc(Cl)cc1	CXCR6 inh 40 | CXCR6 confirm inactive
NS(=O)(=O)c1ccc(CCNC(=O)CCNC(=O)c2ccco2)cc1	none
C[C@@H](NC(=O)c1[nH]cnc1C(=O)Nc1ccccc1F)c1ccccc1	CXCR6 inh 42 (no result: APJ agonist, CCR6 antag, APJ antag) | CXCR6 confirm inactive
C=C1C(=O)[C@]23C[C@H]1CCC2[C@@]1(C)C(C[C@@H]3O)[C@](C)(C(=O)OC)CC[C@@H]1OC(C)=O (stereo partly drawn)	EBI2 block 80, CXCR6 inh 69 (no result: APJ agonist, CCR6 antag, APJ antag) | CXCR6 confirm 89
CCOc1cc(/C=C2\N=C(SC)SC2=O)cc([N+](=O)[O-])c1OC(C)=O	CXCR6 inh 42 | CXCR6 confirm 40
COc1cc2c(cc1OC)CN(C(=O)CSc1nc(N)c(C#N)cc1C#N)CC2	CXCR6 inh 46 | CXCR6 confirm inactive
N#C/C(=N\Nc1ccccc1)C(N)=S	none
Cc1ccc(NC(=O)C2(C)CCN2C(=O)C2(c3ccc(Cl)cc3)CC2)cc1 (stereo not drawn)	none (no result: APJ agonist, CCR6 antag, APJ antag)
Cc1ccc(/C=C/C(=O)N2CCN(Cc3ccccc3)CC2)o1	none
CCCc1ccc(OC(=O)c2cccs2)cc1	CXCR6 inh 50 | CXCR6 confirm inactive
COc1ccc(/C=C/C(=O)c2ccc(C)c([N+](=O)[O-])c2)cc1O	none
Cc1ccc(OCC(=O)NC(=S)Nc2ccccn2)c(Br)c1	none
CC(NC(=O)CCC(=O)NCc1ccc(F)cc1)c1ccccc1 (stereo not drawn)	CXCR6 inh 80 | CXCR6 confirm inactive
CCCC(C)Sc1nc2c([nH]1)c(=S)n(C)c(=O)n2C (stereo not drawn)	CXCR6 inh 42 (no result: APJ agonist, APJ antag) | CXCR6 confirm inactive
CN1/C(=C\C(=O)c2cccnc2)C(C)(C)c2ccccc21	none
COc1ccccc1NCC(=O)c1ccc(C)c(C)c1	CCR6 antag 82, CXCR6 inh 52 | CXCR6 confirm inactive
CC(=O)Nc1ccc2c(c1)Cc1cc(N3C(=O)C=CC3=O)ccc1-2	CCR6 antag 115, CXCR6 inh 99 (no result: APJ agonist, APJ antag) | CXCR6 confirm 72
O=C(Nc1nccs1)c1sc2cc(Cl)ccc2c1Cl	CCR6 antag 73, CXCR6 inh 67 | CXCR6 confirm 76
COc1cccc2cc(C(=O)Nc3ccc(F)cc3)c(=Nc3ccc(C(=O)O)cc3)oc12	CCR6 antag 80, CXCR6 inh 49 | CXCR6 confirm inactive
NS(=O)(=O)c1ccc(CCNc2ccn3nc(-c4ccccc4)cc3n2)cc1	none (no result: APJ agonist, CCR6 antag, APJ antag)
COc1ccc(-n2nnnc2S(=O)(=O)CC(=O)N2CCCCC2)cc1	EBI2 block 43, CXCR6 inh 48 | CXCR6 confirm 49
Cn1cc(CNC(=O)C2CCCCC2)cn1	CXCR6 inh 43 | CXCR6 confirm inactive
Cc1ccc(Cl)cc1NC(=O)NCc1ccccn1	none
C=C1C(=O)C23CCC4C(C)(C(=O)OC)CCCC4(C)C2CCC1(O)C3 (stereo not drawn)	EBI2 block 78, CCR6 antag 86, CXCR6 inh 79 (no result: APJ agonist, APJ antag) | CXCR6 confirm 89
C=C1C(=O)[C@]23C[C@H]1CC[C@H]2[C@]1(C)[C@@H](OC(C)=O)CC[C@@](C)(C(=O)OC)[C@H]1C[C@@H]3OC(C)=O	none (no result: APJ agonist, CCR6 antag, APJ antag)
CCOc1cc(/C=C2\N=C(SCC)SC2=O)cc([N+](=O)[O-])c1OC(C)=O	CCR6 antag 55, CXCR6 inh 45 | CXCR6 confirm 59
COc1ccc(-c2nc3ccccn3c2NCc2ccc3c(c2)OCO3)cc1	none
CC(=O)c1ccc(OCC(=O)OCC(=O)c2ccc(S(=O)(=O)N3CCCCC3)cc2)cc1	CXCR6 inh 40 (no result: APJ agonist, CCR6 antag, APJ antag) | CXCR6 confirm inactive
COc1ccc(NC(=O)Cc2ccc(Cl)c(Cl)c2)cn1	none
CC1=C(CC/C(C)=N/NC(N)=S)C(C)(C)CCC1	CXCR6 inh 46 | CXCR6 confirm inactive
NNc1nc(-c2ccccc2)c2cc(Br)ccc2n1	none
CCN(c1ccccc1C(=O)O)S(=O)(=O)c1ccc2[nH]c(=O)[nH]c2c1	CXCR6 inh 39 | CXCR6 confirm inactive
O=C(NC(=S)N1CCN(c2ccc(C(F)(F)F)cc2[N+](=O)[O-])CC1)c1cccs1	CXCR6 inh 52 (no result: CCR6 antag) | CXCR6 confirm 56
COCCn1cc(C(=O)N2CCN(C)CC2)c2c3ccccc3n(C)c2c1=O	none
O=C(O)CCN1C(=O)/C(=C2\C(=O)N(Cc3ccccc3Cl)c3ccccc32)SC1=S	none (no result: CCR6 antag)
COc1ccc(C(=O)Nc2cc3c4c(c2)C(C)C(=O)N4CCC3)c(OC)c1 (stereo not drawn)	none
Cc1cc(C)c2c(=O)n(CC(=O)NC3CCCC3)sc2n1	CXCR6 inh 99 | CXCR6 confirm inactive
COCCCNC(=O)C(CC(N)=O)NC(=O)OCc1ccccc1 (stereo not drawn)	none
Cc1ccc2c(c1)C1CN(C)CCC1N2C(=S)NC(=O)c1ccc(Br)cc1 (stereo not drawn)	CCR6 antag 56, CXCR6 inh 44 | CXCR6 confirm 67
COc1ccc(C(=O)NC(=S)Nc2ccc([N+](=O)[O-])cc2C)cc1OC	CCR6 antag 68, CXCR6 inh 50 | CXCR6 confirm 55
COc1ccc(OC)c(/C=C/c2ccc3cccc(O)c3n2)c1	CXCR6 inh 48 (no result: CCR6 antag) | CXCR6 confirm 59
CCCCCCCCCCC[N+](C)(C)CC/C=C1/c2ccccc2Sc2ccc(Cl)cc21	none
NNC(=O)c1cccc(COc2ccc3c(c2)CCC3)c1	CXCR6 inh 49 | CXCR6 confirm inactive
Cc1ccc(NC(=O)C2=C(c3ccccc3)S(=O)(=O)CCS2(=O)=O)cc1	CXCR6 inh 48 (no result: CCR6 antag) | CXCR6 confirm 53
